{"data": "Results collected from several papers", "target": "Serine/threonine-protein kinase TAO1 (TAOK1, Homo sapiens, UniProt Q7L7X3)", "One construct used (Q7L7X3 1-1001)": "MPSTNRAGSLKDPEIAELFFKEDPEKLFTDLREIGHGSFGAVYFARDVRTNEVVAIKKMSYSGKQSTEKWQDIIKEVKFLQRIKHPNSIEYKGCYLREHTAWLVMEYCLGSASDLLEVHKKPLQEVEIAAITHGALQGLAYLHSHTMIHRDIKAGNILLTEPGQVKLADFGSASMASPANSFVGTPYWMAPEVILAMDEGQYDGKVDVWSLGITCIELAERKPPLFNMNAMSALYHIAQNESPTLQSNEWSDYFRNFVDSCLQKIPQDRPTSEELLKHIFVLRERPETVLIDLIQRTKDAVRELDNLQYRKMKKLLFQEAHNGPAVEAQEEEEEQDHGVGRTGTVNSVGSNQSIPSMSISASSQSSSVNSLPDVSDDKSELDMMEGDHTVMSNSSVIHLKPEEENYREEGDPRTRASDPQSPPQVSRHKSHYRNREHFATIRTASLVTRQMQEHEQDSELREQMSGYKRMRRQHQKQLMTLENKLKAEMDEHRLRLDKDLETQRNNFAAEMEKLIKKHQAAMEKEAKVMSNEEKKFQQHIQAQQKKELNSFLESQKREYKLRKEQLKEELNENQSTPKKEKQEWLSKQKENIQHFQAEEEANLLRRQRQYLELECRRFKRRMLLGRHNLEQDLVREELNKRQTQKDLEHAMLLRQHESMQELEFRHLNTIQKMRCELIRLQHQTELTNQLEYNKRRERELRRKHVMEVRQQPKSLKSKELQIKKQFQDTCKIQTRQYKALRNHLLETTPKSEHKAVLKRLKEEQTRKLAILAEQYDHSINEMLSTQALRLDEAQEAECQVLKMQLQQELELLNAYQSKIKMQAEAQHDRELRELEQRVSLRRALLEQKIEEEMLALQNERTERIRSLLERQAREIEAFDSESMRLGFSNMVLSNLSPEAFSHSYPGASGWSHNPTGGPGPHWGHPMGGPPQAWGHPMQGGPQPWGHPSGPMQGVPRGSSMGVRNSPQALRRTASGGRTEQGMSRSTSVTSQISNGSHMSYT", "note": "Lines come from different studies, so protocols differ."}
{"Compound": "CN(C(=O)c1ccccc1)c1cc(N(C)c2ccc3c(c2)CCc2ccc(C(=O)NCCN4CCOCC4)cc2C3=O)ccc1F", "assay": "cell-free assay, competition with immobilised ligand", "setting": "1 µM", "remaining binding": "81%"}
{"Compound": "CN(CCCC(F)(F)F)c1nccc(-c2cnn3ncccc23)n1", "assay": "binding", "setting": "1 µM", "remaining binding": "100%"}
{"Compound": "Cc1cnc(Nc2ccc(C(=O)N3CCC(N4CCCC4)CC3)cc2)nc1-c1cc2ccccc2s1", "assay": "binding, competition with immobilised ligand", "setting": "1 µM", "remaining binding": "64%"}
{"Compound": "COc1cnc(Nc2cccc(S(N)(=O)=O)c2)nc1N1CCN(c2ccccc2)C(=O)C1", "assay": "binding, competition with immobilised ligand", "setting": "1 µM", "remaining binding": "86%"}
{"Compound": "O=C(NCc1ncc(C(F)(F)F)cc1Cl)c1ccc2c(c1)C1(CCS(=O)(=O)CC1)[C@@H](C1CC1)N2S(=O)(=O)c1ccc(F)cc1", "assay": "cell-free assay, competition with immobilised ligand", "setting": "1 µM", "remaining binding": "91%"}
{"Compound": "c1cncc(-c2cccc(Nc3nccc(NC4CCCCC4)n3)c2)c1", "assay": "binding, competition with immobilised ligand", "setting": "10 µM", "remaining binding": "97%"}
{"Compound": "O=C(NCCCN1CCOCC1)c1ccc(Nc2nccc(-c3cc4ccccc4s3)n2)cc1", "assay": "binding, competition with immobilised ligand", "setting": "1 µM", "remaining binding": "82%"}
{"Compound": "CN([C@@H]1CCc2c(CC(=O)O)c3ccccc3n2C1)S(=O)(=O)c1ccc(F)cc1", "assay": "cell-free assay, competition with immobilised ligand", "setting": "1 µM", "remaining binding": "93%"}
{"Compound": "FC(F)(F)Oc1cccc(-c2cnc3ccc(-c4ccncc4)nn23)c1", "assay": "binding, competition with immobilised ligand", "setting": "5 µM", "remaining binding": "40%"}
{"Compound": "CNCc1ccccc1-c1csc([C@H](C)Nc2nc(C)nc3cc(OC)c(OC)cc23)c1", "assay": "cell-free assay, competition with immobilised ligand", "setting": "1 µM", "remaining binding": "100%"}
{"Compound": "COc1ncc2cc3ccccc3nc2c1C#N", "assay": "cell-free assay, competition with immobilised ligand", "setting": "5 µM", "remaining binding": "100%"}
{"Compound": "CN(C)c1ncc(F)c(-c2cnn3ncccc23)n1", "assay": "binding", "setting": "1 µM", "remaining binding": "73%"}
{"Compound": "O=C(Nc1c[nH]nc1C(=O)NC1CCNCC1)c1cc(F)cc(F)c1", "assay": "binding, competition with immobilised ligand", "setting": "1 µM", "remaining binding": "80%"}
{"Compound": "COc1ccnn2ncc(-c3ccnc(N(C)C)n3)c12", "assay": "binding", "setting": "1 µM", "remaining binding": "81%"}
{"Compound": "Nc1ncc2c(n1)-c1c([nH]c3ccc(C#CC4CC4)cc13)CCCC2", "assay": "binding, competition with immobilised ligand", "setting": "1 µM", "remaining binding": "97%"}
{"Compound": "F[C@@H]1CCN(c2nccc(-c3cnn4ncccc34)n2)C1", "assay": "binding", "setting": "1 µM", "remaining binding": "100%"}
{"Compound": "CCC(=N\\O)/C(C)=C/c1ccc(F)cc1", "assay": "cell-free assay, competition with immobilised ligand", "setting": "1 µM", "remaining binding": "100%"}
{"Compound": "N[C@@H]1CCN(c2nccc(-c3cnn4ncccc34)n2)C1", "assay": "binding", "setting": "1 µM", "remaining binding": "100%"}
{"Compound": "O=C(NCCCN1CCOCC1)c1ccc(Nc2ncc(Cl)c(-c3ccc(Cl)s3)n2)cc1", "assay": "binding, competition with immobilised ligand", "setting": "1 µM", "remaining binding": "43%"}
{"Compound": "C[C@H]1CCN(c2nccc(-c3cnn4ncccc34)n2)C1", "assay": "binding", "setting": "1 µM", "remaining binding": "78%"}
{"Compound": "CC(=O)Nc1c(C(C)=O)c(=O)n(C)c2nc(-c3ccc(Cl)cc3Cl)c(-c3ccc(Cl)cc3)cc12", "assay": "cell-free assay, competition with immobilised ligand", "setting": "1 µM", "remaining binding": "89%"}
{"Compound": "CN(c1nccc(-c2cnn3ncccc23)n1)C1CC1", "assay": "binding", "setting": "1 µM", "remaining binding": "100%"}
{"Compound": "CCN1CCN(Cc2ccc(C(=O)Nc3ccc(C)c(Oc4ccc5c(c4)CC(=O)N5)c3)cc2C(F)(F)F)CC1", "assay": "binding, competition with immobilised ligand", "setting": "1 µM", "remaining binding": "100%"}
